# Source: ChEMBL document CHEMBL1129572, “Synthesis and pharmacological properties of novel 8-substituted imidazobenzodiazepines: high-affinity, selective probes for alpha 5-containing GABAA receptors” (J Med Chem, 1996)
# pIC50, pKi: −log10 of the molar value.
# Experiments:
# [1] = biological target: T1, GABA-A receptor; alpha-1/beta-2/gamma-2 (Homo sapiens, UniProt P14867+P18507+P47870); assay: Binding affinity for human GABA-A receptor alpha-1-beta-2-gamma-2 expressed in L(tk-) cell membranes
# T1 sequence (P14867 whole entry): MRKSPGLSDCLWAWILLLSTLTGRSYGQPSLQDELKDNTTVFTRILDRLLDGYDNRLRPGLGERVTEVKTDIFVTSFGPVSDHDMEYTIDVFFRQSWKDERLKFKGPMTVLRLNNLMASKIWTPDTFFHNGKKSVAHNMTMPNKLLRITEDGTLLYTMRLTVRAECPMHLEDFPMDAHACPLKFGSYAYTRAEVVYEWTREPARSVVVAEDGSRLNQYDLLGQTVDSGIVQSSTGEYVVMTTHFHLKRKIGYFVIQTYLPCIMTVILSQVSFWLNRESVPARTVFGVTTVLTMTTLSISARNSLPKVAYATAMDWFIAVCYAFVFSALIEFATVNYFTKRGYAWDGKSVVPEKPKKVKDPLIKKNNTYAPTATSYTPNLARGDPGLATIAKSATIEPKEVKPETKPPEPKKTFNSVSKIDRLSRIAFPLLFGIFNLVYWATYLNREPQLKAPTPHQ
# T1 sequence (P47870 whole entry): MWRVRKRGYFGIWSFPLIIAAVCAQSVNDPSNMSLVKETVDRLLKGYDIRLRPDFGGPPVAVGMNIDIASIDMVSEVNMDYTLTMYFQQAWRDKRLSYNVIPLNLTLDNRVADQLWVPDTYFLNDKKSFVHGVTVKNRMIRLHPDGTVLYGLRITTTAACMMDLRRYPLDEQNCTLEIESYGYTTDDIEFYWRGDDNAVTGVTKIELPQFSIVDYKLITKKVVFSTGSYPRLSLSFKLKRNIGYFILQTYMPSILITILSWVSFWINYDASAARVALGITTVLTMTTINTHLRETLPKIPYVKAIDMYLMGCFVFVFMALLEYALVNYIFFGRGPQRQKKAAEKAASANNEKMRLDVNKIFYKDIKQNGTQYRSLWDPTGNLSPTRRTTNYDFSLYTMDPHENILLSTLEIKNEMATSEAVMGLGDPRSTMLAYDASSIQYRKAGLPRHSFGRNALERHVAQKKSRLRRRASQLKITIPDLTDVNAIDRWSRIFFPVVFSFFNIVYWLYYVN
# T1 sequence (P18507 whole entry): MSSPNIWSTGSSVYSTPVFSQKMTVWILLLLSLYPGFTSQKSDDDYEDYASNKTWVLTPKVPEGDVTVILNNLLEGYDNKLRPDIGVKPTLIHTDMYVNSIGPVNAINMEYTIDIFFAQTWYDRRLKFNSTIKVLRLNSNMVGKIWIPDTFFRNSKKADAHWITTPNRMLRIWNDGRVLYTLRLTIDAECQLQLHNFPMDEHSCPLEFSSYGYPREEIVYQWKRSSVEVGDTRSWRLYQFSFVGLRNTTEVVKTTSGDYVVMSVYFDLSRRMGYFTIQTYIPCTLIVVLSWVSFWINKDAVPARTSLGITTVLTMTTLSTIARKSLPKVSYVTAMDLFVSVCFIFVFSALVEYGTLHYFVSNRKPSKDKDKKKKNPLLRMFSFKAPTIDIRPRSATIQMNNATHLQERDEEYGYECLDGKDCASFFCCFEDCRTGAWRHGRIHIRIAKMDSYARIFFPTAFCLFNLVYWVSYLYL
# [2] = biological target: GABA A receptor alpha-6/beta-2/gamma-2 (Homo sapiens, UniProt P18507+P47870+Q16445); assay: Binding affinity for human GABA-A receptor alpha-6-beta-2-gamma-2 expressed in L(tk-) cell membranes
# GABA A receptor alpha-6/beta-2/gamma-2, sequence (Q16445 whole entry, one chain of several): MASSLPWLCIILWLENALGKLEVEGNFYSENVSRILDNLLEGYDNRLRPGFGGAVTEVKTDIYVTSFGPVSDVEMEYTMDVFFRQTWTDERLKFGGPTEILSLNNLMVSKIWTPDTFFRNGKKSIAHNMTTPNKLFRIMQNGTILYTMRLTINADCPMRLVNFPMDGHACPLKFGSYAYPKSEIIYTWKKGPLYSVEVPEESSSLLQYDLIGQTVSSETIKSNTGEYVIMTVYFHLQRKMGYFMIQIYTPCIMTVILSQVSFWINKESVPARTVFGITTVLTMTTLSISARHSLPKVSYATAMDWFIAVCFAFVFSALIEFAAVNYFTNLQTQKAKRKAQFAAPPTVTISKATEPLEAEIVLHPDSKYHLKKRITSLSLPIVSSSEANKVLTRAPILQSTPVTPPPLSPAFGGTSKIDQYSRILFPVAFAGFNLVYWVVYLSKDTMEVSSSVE
# [3] = biological target: T2, GABA A receptor alpha-3/beta-2/gamma-2 (Homo sapiens, UniProt P18507+P34903+P47870); assay: Binding affinity for human GABA-A receptor alpha-3-beta-2-gamma-2 expressed in L(tk-) cell membranes
# T2 sequence (P47870 whole entry): T1 sequence (P47870 whole entry)
# T2 sequence (P18507 whole entry): T1 sequence (P18507 whole entry)
# T2 sequence (P34903 whole entry): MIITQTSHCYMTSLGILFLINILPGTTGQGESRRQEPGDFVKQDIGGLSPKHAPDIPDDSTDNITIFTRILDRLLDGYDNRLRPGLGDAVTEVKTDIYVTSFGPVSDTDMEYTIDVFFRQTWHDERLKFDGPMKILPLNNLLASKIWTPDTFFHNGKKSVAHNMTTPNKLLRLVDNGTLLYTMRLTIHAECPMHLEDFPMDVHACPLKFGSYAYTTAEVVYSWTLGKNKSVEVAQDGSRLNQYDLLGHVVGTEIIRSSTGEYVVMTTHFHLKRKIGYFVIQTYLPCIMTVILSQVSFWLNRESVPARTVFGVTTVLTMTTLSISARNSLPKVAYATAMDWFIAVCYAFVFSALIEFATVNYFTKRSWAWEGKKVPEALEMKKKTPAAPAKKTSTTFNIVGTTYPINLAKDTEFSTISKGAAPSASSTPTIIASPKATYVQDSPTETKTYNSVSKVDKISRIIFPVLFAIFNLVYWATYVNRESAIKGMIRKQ
# [4] = Binding affinity for human GABA-A receptor alpha-5--beta-2-gamma-2 expressed in L(tk-) cell membranes
# Method in brief: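 Competition binding on membranes of Ltk cells expressing human αxβ2γ2 receptors. Radioligand was [3H]Ro 15-1788, or [3H]Ro 15-4513 for α6β2γ2. Ki is the mean of two determinations differing by less than 10%.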
# [5] = biological target: T3, GABA A receptor alpha-2/beta-2/gamma-2 (Homo sapiens, UniProt P18507+P47869+P47870); assay: Binding affinity for human GABA-A receptor alpha-2-beta-2-gamma-2 expressed in L(tk-) cell membranes
# T3 sequence (P47870 whole entry): T1 sequence (P47870 whole entry)
# T3 sequence (P18507 whole entry): T1 sequence (P18507 whole entry)
# T3 sequence (P47869 whole entry): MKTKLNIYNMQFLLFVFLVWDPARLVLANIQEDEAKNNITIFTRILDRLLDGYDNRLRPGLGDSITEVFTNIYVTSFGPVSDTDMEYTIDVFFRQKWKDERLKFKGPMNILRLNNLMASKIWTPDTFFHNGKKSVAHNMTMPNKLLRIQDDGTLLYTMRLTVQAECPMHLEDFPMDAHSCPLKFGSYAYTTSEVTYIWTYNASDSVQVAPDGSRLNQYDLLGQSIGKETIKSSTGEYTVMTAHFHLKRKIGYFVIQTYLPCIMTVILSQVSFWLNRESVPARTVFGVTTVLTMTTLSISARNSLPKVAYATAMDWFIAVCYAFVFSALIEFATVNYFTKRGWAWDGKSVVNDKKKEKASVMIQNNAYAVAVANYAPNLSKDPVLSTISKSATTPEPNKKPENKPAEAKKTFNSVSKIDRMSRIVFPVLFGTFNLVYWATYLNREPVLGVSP
# Homo sapiens = organism: Homo sapiens; assay: Relative binding affinity for GABA-A receptor alpha-5 over alpha1 subunits
# Mus musculus [6] = organism: Mus musculus; assay: Anticonvulsant activity against convulsions induced by Compound 9; type: functional
# Method in brief: (§1)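 Male NIH/Swiss mice (~30 g) given graded ip doses of zolpidem, flumazenil or vehicle in 10% diluted Emulphor:90% saline. 10 min later they were challenged ip with DMCM (7.5 mg/kg) or the convulsant test ligand (20 mg/kg). Convulsions were observed; N = 5–10 per dose. ED50 came from nonlinear regression.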
# Mus musculus [7] = organism: Mus musculus; assay: Anticonvulsant activity against convulsions induced by DMCM; type: functional; method in brief: as §1
# Mus musculus [8] = organism: Mus musculus; assay: Convulsant activity was evaluated in mice; type: functional
# Method in brief: (§2)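 Adult male NIH/Swiss mice (~30 g) got a single ip injection of graded doses (up to 40 or 80 mg/kg) or vehicle, suspended in 10% diluted Emulphor:90% saline with warming and sonication. They were observed 10 min; tonic/clonic convulsions with loss of righting reflex were scored. CD50 is the dose seizing half the maximal number convulsing, by nonlinear regression.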
# Mus musculus [9] = organism: Mus musculus; assay: Dose required for 50% seizure of maximum number of animals; type: functional; method in brief: as §2
# Mus musculus [10] = organism: Mus musculus; assay: Convulsant activity was evaluated; type: functional; method in brief: as §2
# Mus musculus [11] = organism: Mus musculus; assay: Proconvulsant potency at which 50% of the animals (mice) convulsed 15 min after receiving PTZ.; type: functional; conditions: read-out: PD50
# Method in brief: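 Mice got a single ip dose of the ligand or vehicle, then PTZ (40 mg/kg ip) 15 min later, and were observed 10 min. N = 5–10 per group. PD50 is the dose at which 50% of animals convulsed, by nonlinear regression.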
# [12] = biological target: T4, Gamma-aminobutyric acid receptor subunit alpha-5 (Rattus norvegicus, UniProt P19969); assay: Inhibition of [3H]flunitrazepam binding to alpha-5 GABA-A receptor of rat hippocampal membranes; type: cell membranes, Membrane
# T4 sequence (P19969 whole entry): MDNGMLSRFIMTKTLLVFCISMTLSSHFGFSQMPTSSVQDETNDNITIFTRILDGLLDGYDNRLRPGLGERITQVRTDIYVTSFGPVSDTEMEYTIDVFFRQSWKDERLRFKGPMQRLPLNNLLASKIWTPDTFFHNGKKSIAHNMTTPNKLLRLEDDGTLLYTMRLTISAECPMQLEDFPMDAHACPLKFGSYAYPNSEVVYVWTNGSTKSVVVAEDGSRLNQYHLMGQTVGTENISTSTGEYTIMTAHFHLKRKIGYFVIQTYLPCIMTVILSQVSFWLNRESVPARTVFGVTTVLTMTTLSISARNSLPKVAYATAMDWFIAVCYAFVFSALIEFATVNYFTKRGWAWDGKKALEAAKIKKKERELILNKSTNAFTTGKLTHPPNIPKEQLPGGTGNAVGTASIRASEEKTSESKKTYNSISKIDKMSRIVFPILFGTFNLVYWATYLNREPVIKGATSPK
# Method in brief: (§3)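 Male Sprague–Dawley rat hippocampal or cerebellar membranes, washed in 50 mM Tris-citrate pH 7.4. They were incubated with ~1 nM [3H]flunitrazepam (final) plus NaCl, 120 min at 0–4 °C, then filtered. Nonspecific binding was set with 10 µM Ro 15-1788. IC50 used 8–12 concentrations; hippocampal data were fitted two-site (F test). Four experiments, mean ± SEM.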
# [13] = biological target: GABA-A receptor; anion channel; assay: Inhibition of [3H]flunitrazepam binding to GABA-A receptor of rat cerebral membranes; type: cell membranes, Membrane; method in brief: as §3
# [14] = biological target: T4, Gamma-aminobutyric acid receptor subunit alpha-5; assay: Inhibition of [3H]flunitrazepam binding to high affinity GABA-A receptor of rat hippocampal membranes; type: cell membranes, Membrane; method in brief: as §3
# [15] = biological target: GABA-A receptor; anion channel; assay: (§4) Inhibition of [3H]flunitrazepam binding to low affinity GABA-A receptor of rat hippocampal membranes; type: cell membranes, Membrane; method in brief: as §3
# [16] = biological target: GABA-A receptor; anion channel; assay: as §4; type: cell membranes, Membrane; method in brief: as §3; remark: listed apart in the source
# [17] = biological target: T4, Gamma-aminobutyric acid receptor subunit alpha-5; assay: Inhibition of [3H]flunitrazepam binding to alpha5 GABA-A receptor of rat hippocampal membranes; type: cell membranes, Membrane; method in brief: as §3
Compound,pKi [1],pKi [2],pKi [3],pKi [4],pKi [5],Ratio (Homo sapiens),CD50 (Mus musculus [9]) [mg/kg],further results
CC#Cc1ccc2c(c1)C(=O)N(C)Cc1c(C(=O)OCC)ncn1-2,8.00,< 7.00,7.78,8.77,7.65,6,–,–
CCOC(=O)c1ncn2c1CN(C)C(=O)c1cc(F)ccc1-2 [FLUMAZENIL],–,–,–,–,–,–,–,ED50 (Mus musculus [6]): 3.8 mg/kg; ED50 (Mus musculus [7]): 2.3 mg/kg
CCOC(=O)c1ncn2c1CN(C)C(=O)c1cc(CC)ccc1-2,7.69,6.75,7.58,8.82,7.57,13.8,–,–
CCOC(=O)c1ncn2c1CN(C)C(=O)c1cc(C#CC[Si](C)(C)C)ccc1-2,< 6.52,< 6.52,< 6.52,< 6.52,< 6.52,–,–,–
CN1Cc2c(C(=O)OC(C)(C)C)ncn2-c2ccc(Br)cc2C1=O,7.94,8.03,8.04,9.30,7.97,24,–,–
CCOC(=O)c1ncn2c1CN(C)C(=O)c1cc(C#C[Si](C)(C)C)ccc1-2,–,6.94,6.70,8.30,6.85,24,70.9,Activity (Mus musculus [8]): 85%
C#Cc1ccc2c(c1)C(=O)N(C)Cc1c(C(=O)OCC)ncn1-2,7.55,7.54,7.59,9.30,7.67,60,24,Activity (Mus musculus [10]): 70%
CN1Cc2c(C(=O)OC(C)(C)C)ncn2-c2ccc(C#C[Si](C)(C)C)cc2C1=O,6.71,7.23,6.59,8.58,6.85,75.5,2.3,Activity (Mus musculus [8]): 22%; ED50 (Mus musculus [11]): 40 mg/kg
Cc1ccc(-c2nc3ccc(C)cn3c2CC(=O)N(C)C)cc1 [ZOLPIDEM],–,–,–,–,–,–,–,ED50 (Mus musculus [6]): 7 mg/kg; ED50 (Mus musculus [7]): 0.4 mg/kg
CCc1ccc2c(c1)C(=O)N(C)Cc1c(C(=O)OC(C)(C)C)ncn1-2,7.83,7.64,7.60,8.77,7.25,8.6,–,–
CCOC(=O)c1ncn2c1CN(C)C(=O)c1cc(N=[N+]=[N-])ccc1-2 [Ro-154513],–,–,–,9.59,–,–,–,–
C#Cc1ccc2c(c1)C(=O)N(C)Cc1c(C(=O)OC(C)(C)C)ncn1-2,7.57,8.29,7.73,9.40,7.58,67.3,5.9,pIC50 [12]: 9.48; pIC50 [13]: 7.10; pIC50 [14]: 9.22; pIC50 [15]: 7.07; pIC50 [16]: 7.15; pIC50 [17]: 7.17; Activity (Mus musculus [8]): 80%
